CHOP inhibitor: inhibitors of CHOP induction in ER stress response. CHO-K1 CHOP-promoter luciferase, tunicamycin-induced, 15-18 h. inhibition, % at 10 µM. 220,000 compounds, 3.8% hits;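 active means compounds that reduced the stress-induced luciferase reporter signal by more than about 70% of percent inhibition, limit read from the data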;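 further: 0% = tunicamycin plus vehicle and 100% = wells without tunicamycin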
XBP1 UPR activ: activators of adaptive arm of unfolded protein response (XBP1). CHO-XBP1 luciferase reporter, IRE1-XBP1 UPR activation, luminescence; percent of tunicamycin response, DMSO as zero. activation, % at 20 µM. 330,000 compounds, 0.33% hits. AID 463104;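 active means versus positive control, 20 µM dose yields 30% or more activation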;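 further: 100% = tunicamycin at 10 µg/mL and 0% = DMSO only wells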
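incubation = overnight seeding at 37 °C, 6 h compound treatment at 37 °C | assay system = CHO-XBP1 cells stably carrying IRE1-XBP1-driven luciferase reporter | input = 1000 cells per well | detection = luciferase luminescence | dosing = single point, 20 µM final compound, 1% DMSO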
PvdQ inh: P. aeruginosa PvdQ acylase inhibition | inhibition, % at 10 µM | AID 488965 | purified PvdQ acylase, fluorescence plate reader | 340,000 compounds, 0.063% hits; in the data active means inhibition above about 30%, passing the limit was not always enough;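 further: 0% = vehicle neutral wells and 100% = reference inhibitor wells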
UPR CHOP act: apoptotic UPR (CHOP) activation; CHO-CHOP luciferase reporter, luminescence; percent of tunicamycin response over DMSO baseline; activation, % at 10 µM; 330,000 compounds, 0.34% hits; AID 449763;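 active means at 10 µM dose, activation of 40% or more, normalized to positive control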;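 further: 100% = tunicamycin at 10 µg/mL and 0% = DMSO alone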
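Material: CHO-CHOP cells, stable luciferase reporter of PERK-eIF2a-CHOP signalling; quantity: 500 reporter cells seeded per well; buffer or medium: F12 medium containing 10% fetal bovine serum; compound: one dose, 10 µM in 0.5% DMSO; incubation: 6 h compound treatment, 37 °C; measured by: Steady-Glo luciferase luminescence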
Active calls of the source: *; · = no result given; ! = not confirmed by another sample. This is one part of a sample in which hits are shown more often than they occur.

SMILES | CHOP inhibitor | XBP1 UPR activ | PvdQ inh | UPR CHOP act
COc1ccc(N(CC(=O)NC2CCS(=O)(=O)C2)S(=O)(=O)c2ccc(Cl)c(Cl)c2)cc1 (stereo not given) | · | -0.8 | -2.2 | -0.6
CCCCn1c(N)c(N(CC(C)C)C(=O)Cc2ccc3c(c2)OCCO3)c(=O)[nH]c1=O | · | 1.3 | -8.0 | 0.1
Cc1csc(NC(=O)CSc2nnc(NC(=O)COc3ccc(Cl)cc3)s2)n1 | 93.4* | -0.5 | -5.2 | 8.4
O=S(=O)(Nc1ccc(N=Nc2ccccc2)cc1)c1ccccc1 | 95.2* | -0.5 | 5.9 | 0.7
Cc1cc(NC(=O)c2ccccc2)c(Cl)cc1N | 71.7* | -9.7 | -16.9 | -3.9
C/C(=C/CCC(C)[C@H]1CC[C@@]2(C)C3=C(CC[C@]12C)[C@@]1(C)CCC(=O)C(C)(C)[C@@H]1CC3)C(=O)O (stereo not given in full) | 74.2* | · | -8.1 | ·
CCC(=O)Nc1ccc(N2CCCCC2)c(C(=O)Nc2ccccc2C)c1 | 72.0* | -1.7 | -3.1 | -0.5
CCCCCc1c(C)nc(Nc2nc(C)c3cc(OC)ccc3n2)[nH]c1=O | 89.7* | 17.9 | -18.3 | 1.3
O=C(Oc1ccc2c(=O)c(Oc3ccc4ccccc4c3)coc2c1)c1cncc(Br)c1 | -10.5 | -0.7 | -5.1 | 1.1
Cc1ccccc1OCC(=O)N/N=C/c1cn(Cc2ccccc2)c2ccccc12 | 73.4* | -0.8 | -9.8 | 2.0
COc1ccccc1NS(=O)(=O)c1cc(NC(=O)Nc2ccc(Cl)cc2Cl)ccc1N1CCCCC1 | 24.0 | -1.3 | -8.0 | 7.9
O=[N+]([O-])c1ccccc1NCc1c(O)ccc2ccccc12 | 89.1* | -4.6 | 5.2 | -0.3
CC(=O)O/N=C(/c1nonc1N)N1CCN(c2ccc([N+](=O)[O-])cc2Cl)CC1 | 39.4 | 0.7 | -5.5 | -0.2
CN(C)S(=O)(=O)c1cccc(C(=O)Nc2ccccc2)c1 | -1.3 | 5.8 | 14.6 | 1.3
Clc1ccc(-c2nnc(CSc3nnc(-c4cccs4)o3)o2)cc1 | 70.4* | -2.3 | -0.9 | 3.2
CCOC(=O)/C(C#N)=C/c1c(Oc2cccc(C)c2)nc2ccccn2c1=O | 16.7 | -1.7 | -13.7 | 1.1
COc1cc(O)c(CC=C(C)C)c(O)c1C(=O)CCc1ccc(O)cc1 | 88.6* | 3.9 | -11.7 | 4.5
CC(C)(C)c1ccc(Cn2c(=N)n(CC(O)c3ccco3)c3ccccc32)cc1 (stereo not given) | 76.0* | 2.5 | -12.0 | -2.2
O=C(/C(=C/O)N=Nc1ccccc1)c1ccncc1 | 18.9 | -2.8 | 2.2 | -3.6
CN1CCN(CCCN2c3ccccc3Sc3ccc(C(F)(F)F)cc32)CC1 | 95.9*! | -0.7 | -3.4 | -0.8
C/C(=C\C(=O)c1ccc(Br)cc1)NCc1ccc(C)cc1 | 77.1* | 5.6 | -13.7 | -1.7
COC(=O)c1cc(N=Nc2sc(N)nc2C)cc(C(=O)OC)c1 | 80.2* | 28.2 | -20.8 | 0.5
O=C1Nc2ccc(Br)cc2C12NNc1ccccc1O2 (stereo not given) | 104.9* | 9.0 | 1.8 | 1.9
CCNc1nc(NC(C)(C)C)nc(N2CCCC2)n1 | 18.1 | -3.1 | -13.4 | -1.6
Cc1ccc(S(=O)(=O)NCC(=O)NCC(=O)OCC(=O)N2CC(=O)Nc3ccccc32)cc1C | 3.7 | -2.1 | -10.5 | 0.4
SMILES | CHOP inhibitor | XBP1 UPR activ | PvdQ inh | UPR CHOP act
O=C(/C=C/c1ccc([N+](=O)[O-])cc1)Nc1ncc([N+](=O)[O-])s1 | 94.2* | · | -5.8 | ·
O=C(Cc1ccc(S(=O)(=O)N2CCOCC2)s1)N1CCN(c2cccc(C(F)(F)F)c2)CC1 | · | -4.0 | -15.0 | 1.0
O=C(COC(=O)c1ccc(Cl)nc1)Nc1nnc(-c2ccccc2)o1 | · | -2.4 | -6.6 | -1.3
CC(C)c1ccc(CNC(=O)CSCC(=O)Nc2ccc3ccccc3c2)cc1 | 86.0* | -1.6 | -13.4 | 3.0
O=c1[nH]c(=O)n(Cc2ccco2)c2c1C(C(F)(F)F)(C(F)(F)F)N=C(C1CCCCC1)N2 | 9.7 | -2.1 | -14.8 | -3.3
NC(=O)c1c(-c2ccc(Cl)cc2Cl)csc1NC(=O)Cc1ccccc1 | 73.0* | · | -15.1 | ·
O=C(/C=C\c1cccs1)c1c(O)ccc2ccc(=O)oc12 | -60.2 | -3.3 | -1.6 | -0.2
CNc1ccc(Br)cc(C(=O)/C=C/c2ccc(OC)cc2OC)c1=O | -15.7 | -6.2 | -5.6 | -4.9
COc1cccc(NC(=S)N(CCc2nc3cc(C)c(C)cc3[nH]2)Cc2cccnc2)c1 | 22.9 | 2.1 | -4.4 | 1.9
O=C(Nc1cccc(Cl)c1)c1cc(S(=O)(=O)NCCc2ccc(Cl)cc2)ccc1F | 50.7 | -4.3 | -4.5 | -0.1
CCN(C[C@H]1N[C@@](Cc2ccccc2)(C(=O)OC)[C@H]2C(=O)N(C)C(=O)[C@@H]12)S(=O)(=O)c1ccc(C(C)(C)C)cc1 | · | -2.6 | -8.2 | 0.8

Source: PubChem BioAssay
